The list is not random: actives were taken first. Their share in the collection is about 3.4%.
MEKK2 mut-MEK5: signal of MEK5 binding to mutant human MEKK2 PB1 domain; bead flow cytometry, Alexa488-MEK5 binding to MEKK2 mutant; percent response, % at 10 µM; 0.35% of 290,000 active; AID 1530; in the data active = percent response above about 24%, passing the limit was not always enough
MEKK2wt PB1 HTS: raises or lowers MEK5 binding to wildtype human MEKK2 PB1 domain; bead flow cytometry, Alexa488-MEK5 binding to MEKK2 WT; actives lie on both sides; 1.1% of 290,000 active; binding response (% of control), % at 10 µM; Q9Y2U5; in the data active = binding response below about 67% or above about 130%
VIM-2 inh: inhibitors of Pseudomonas aeruginosa VIM-2 metallo-beta-lactamase | inhibition, % at 5.6 µM | 0.89% of 290,000 active | purified VIM-2, nitrocefin hydrolysis, epi-absorbance fluorescence | AID 1527;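 active = inhibition above the mean of all tested compounds plus 3 SD, cutoff set per screening run, cut at about 7.5% in these data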;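 note: red hydrolysis product quenches plate fluorescence so inhibitors raise well fluorescence; 0% = enzyme with DMSO and 100% = DMSO without enzyme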
IMP-1 inh: inhibitors of Pseudomonas aeruginosa IMP-1 metallo-beta-lactamase; purified IMP-1, nitrocefin hydrolysis, epi-absorbance fluorescence; 0.45% of 290,000 active; inhibition, % at 5.6 µM;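 active = inhibition above the mean plus 3 SD of all compounds in the same screening run, cut at about 4.5% in these data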;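 note: 0% = IMP-1 with DMSO and 100% = DMSO wells lacking enzyme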
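System: Purified IMP-1 | Read-out basis: Percent enzyme inhibition | Controls: IMP-1 with DMSO as 0%, enzyme-free DMSO as 100% | Replicates: One well per compound | Doses: 5.6 µM nominal single concentration | Detection: Epi-absorbance fluorescence, 480 nm excitation, 530 nm emission | Incubation: 25 °C, 15 min preincubation, 25 min reaction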
MEKK3 PB1 HTS: modulators (inhibitors or enhancers) of MEK5 binding to human MEKK3 PB1 domain | Q99759 | binding response (% of control), % at 10 µM | bead-based flow cytometry, Alexa488-MEK5 binding to MEKK3; actives lie on both sides; 0 = blocked by unlabeled MEK5, 100 = vehicle | 1.4% of 290,000 active;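 active = binding response more than 3 SD above or below the average of its plate-row segment, actives on both sides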;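 note: Alexa488 bead fluorescence after subtracting the streptavidin-only scavenger bead signal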
Target sequence (Q99759 whole entry, looked up, the tested form may be a part): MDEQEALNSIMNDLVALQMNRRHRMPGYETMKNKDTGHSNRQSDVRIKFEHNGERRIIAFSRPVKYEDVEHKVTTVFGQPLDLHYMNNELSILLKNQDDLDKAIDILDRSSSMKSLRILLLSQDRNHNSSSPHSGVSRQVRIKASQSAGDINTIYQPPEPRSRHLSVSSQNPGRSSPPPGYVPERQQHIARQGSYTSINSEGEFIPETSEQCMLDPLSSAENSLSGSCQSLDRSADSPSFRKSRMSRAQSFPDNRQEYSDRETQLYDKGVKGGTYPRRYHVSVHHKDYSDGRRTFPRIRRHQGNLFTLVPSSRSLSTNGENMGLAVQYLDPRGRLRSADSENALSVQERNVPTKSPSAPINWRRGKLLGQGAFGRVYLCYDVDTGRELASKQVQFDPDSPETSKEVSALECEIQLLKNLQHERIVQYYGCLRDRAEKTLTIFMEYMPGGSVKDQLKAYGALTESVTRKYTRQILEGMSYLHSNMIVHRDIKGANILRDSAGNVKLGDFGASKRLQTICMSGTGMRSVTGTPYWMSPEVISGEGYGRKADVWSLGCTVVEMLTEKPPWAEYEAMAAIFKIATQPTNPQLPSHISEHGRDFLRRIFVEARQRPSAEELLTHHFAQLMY
MEKK2wt confirm: raises or lowers MEK5 binding to wildtype human MEKK2, retest. AID 1892. 2.4% of 5,900 active. bead flow cytometry, Alexa488-MEK5 binding to MEKK2 WT; actives lie on both sides. shares compounds with MEKK3 PB1 HTS. binding response (% of control), % at 10 µM; in the data active = binding response below about 16% or above about 210%; inactive = in between
MEKK2mut confirm: signal of MEK5 binding to mutant human MEKK2, retest | bead flow cytometry, Alexa488-MEK5 binding to MEKK2 mutant | percent response, % at 10 µM | AID 1893 | 2% of 5,900 active | shares compounds with MEKK3 PB1 HTS; in the data active = percent response mostly above about 71%, no sharp cut-off; inactive = mostly below about 38%;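 note: higher means compound restores mutant binding toward wildtype level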
MEKK3-MEK5 inh: MEKK3-MEK5 PB1 inhibition, single concentration confirmation; shares compounds with MEKK3 PB1 HTS; bead flow cytometry, Alexa488-MEK5 binding to MEKK3; active compounds read low; binding response (% of control), % at 10 µM; 1.8% of 5,900 active; AID 1894;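 active = binding response below 72% of control, or above a set upper limit, though filed actives all read lower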;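 note: 100% = DMSO only wells and 0% = binding blocked by excess unlabeled MEK5; lower values mean stronger disruption of MEK5 binding to MEKK3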
Active calls of the source: *; . = not tested or not shown; [ ] = dose if it differs, or a comment.

SMILES | MEKK2 mut-MEK5 | MEKK2wt PB1 HTS | VIM-2 inh | IMP-1 inh | MEKK3 PB1 HTS | MEKK2wt confirm | MEKK2mut confirm | MEKK3-MEK5 inh
CCOc1ccc(N/C=C\C(=O)c2ccc3c(c2)OCO3)cc1 | 2 | 103 | 2 | 1 | 102 | . | . | .
COc1cccc(CNC(=O)CSc2cc(=O)n(C)c3ccccc23)c1 | -5 | 91 | 1 | -2 | 95 | . | . | .
CCOC(=O)Cc1csc(NC(=O)/C=C/c2ccc(Br)o2)n1 | -19 | 85 | -3 | -4 | 83 | . | . | .
Cc1ccccc1N(CC(=O)NCc1ccco1)C(=O)CNS(=O)(=O)c1ccc(F)cc1 | -4 | 96 | -2 | -1 | 97 | . | . | .
CCOC(=O)c1c(CSc2ccc(C)cc2)n(C)c2cc(Br)c(O)c(CN(C)C)c12 | 43 | 145* | -2 | -2 | 104 | 142 | 21 | 111
CCOC(=O)c1c(C)[nH]c(C)c1C(=O)CSc1nc2ccccc2n1CC | 0 | 102 | 0 | -3 | 135* | 102 | -3 | 100
O=C(Nc1ccc(C2=NCCN2)cc1)c1ccc(C(=O)Nc2ccc(C3=NCCN3)cc2)c([N+](=O)[O-])c1 | 32 | 151* | -2 | -1 | 63*[inhibitor] | 104 | 6 | 46*
NC1=NC[C@H](CC2CCCCC2)N1CCc1cc(C(F)(F)F)cc(C(F)(F)F)c1 | 25* | 156* | . | . | 111 | 127 | 4 | 97
CCN(CC)CC(O)Cn1c(C)c(-c2ccccc2)c2cc([N+](=O)[O-])ccc21 (stereo not drawn) | 30* | 174* | -1 | -5 | 110 | 165 | 43 | 111
O=C(Nc1cc(-c2ccccc2)[nH]n1)c1ccccc1F | -48 | 38*[inhibitor] | -1 | -3 | 35*[inhibitor] | 104 | 5 | 102
C(=N\Nc1ncnc2sc3c(c12)CCC3)/c1cccs1 | 1 | 100 | 2 | -1 | 101 | . | . | .
Oc1ccccc1CN1CCC(C(O)(c2ccccc2)c2ccccc2)CC1 | -2 | 97 | 1 | 0 | 94 | . | . | .
CCS(=O)(=O)N1Cc2ccccc2CC1C(=O)Nc1ccc(OC)cc1 (stereo not drawn) | -23 | 1.0*[inhibitor] | -1 | 2 | 2.0*[inhibitor] | 96 | -4 | 97
CC(=O)C1=C(O)C(=O)N(Cc2ccccc2)C1c1ccc(F)cc1 (stereo not drawn) | 3 | 103 | -1 | -3 | 101 | . | . | .
O=C(COc1ccccc1)Nc1sc2c(c1C(=O)NCc1cccnc1)CCCC2 | 1 | 99 | -2 | -2 | 103 | . | . | .
CCCCn1c(=N)n(CC(=O)c2ccc([N+](=O)[O-])cc2)c2ccccc21 | 2 | 115 | -2 | -4 | 106 | . | . | .
CCc1ccccc1N1CC23C=CC(O2)C(C(=O)O)C3C1=O (stereo not drawn) | -2 | 99 | 5 | -1 | 99 | . | . | .
Cn1cnnc1-c1cccc(NC(=O)c2cc(F)c(F)cc2Cl)c1 | 1 | 123 | -3 | -3 | 135* | 97 | -7 | 103
Nc1ccc(-c2nc3ccccc3o2)cc1 | 3 | 99 | 0 | -3 | 100 | . | . | .
NC(=O)[C@@H]1CCCCNc2c(F)cc([N+](=O)[O-])cc2C(=O)N[C@@H](CCCN=C(N)N)C(=O)NCC(=O)N1 | 7 | 108 | -2 | -1 | 104 | . | . | .
Cc1cccc(N(Cc2cc3ccc(C)cc3[nH]c2=O)C(=O)c2ccco2)c1 | 25 | 125 | -1 | -2 | 133* | 101 | -2 | 103
CC(=O)Nc1cccc(-n2nnc(SCC(=O)c3ccccc3)n2)c1 | 27 | 131 | 1 | -1 | 129* | 107 | -2 | 105
CCCCCCN=CC1=C(O)CC(C)(C)CC1=O | -32 | 0.0*[inhibitor] | 0 | -5 | 0.0*[inhibitor] | 99 | -3 | 93

Screening data: PubChem, several laboratories
